The values that follow come from ChEMBL document CHEMBL1153377, “8-Bromo-9-alkyl adenine derivatives as tools for developing new adenosine A2A and A2B receptors ligands” (Bioorg Med Chem, 2009).

One assay concerns the target T1, Adenosine receptor A2b (Homo sapiens, UniProt P29275).
T1 sequence (P29275 whole entry): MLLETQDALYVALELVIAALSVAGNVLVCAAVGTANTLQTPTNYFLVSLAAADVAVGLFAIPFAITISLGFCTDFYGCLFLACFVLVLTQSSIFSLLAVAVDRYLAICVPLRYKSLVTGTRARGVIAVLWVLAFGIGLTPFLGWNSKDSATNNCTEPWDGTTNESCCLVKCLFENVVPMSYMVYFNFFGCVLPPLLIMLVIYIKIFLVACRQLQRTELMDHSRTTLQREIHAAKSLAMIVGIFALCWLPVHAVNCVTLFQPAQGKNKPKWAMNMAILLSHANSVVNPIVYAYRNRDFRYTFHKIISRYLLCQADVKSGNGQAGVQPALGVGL
The assay is described as follows: Antagonist activity at human adenosine A2B receptor expressed in CHO cells assessed as inhibition of NECA-stimulated adenylyl cyclase activity. Format: functional, cell-based. The method, boiled down:
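Membranes from CHO cells stably transfected with human A2B receptor, prepared by a single high-speed centrifugation of the homogenate, resuspended in 50 mM Tris/HCl pH 7.4 and used at once. Inhibition of NECA-stimulated adenylyl cyclase activity measured; IC50 converted to Ki by Cheng-Prusoff equation.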

For the next assay, the target named is Adenosine receptor A2a (Homo sapiens, UniProt P29274). Nature of the assay: Displacement of [3H]NECA from human adenosine A2A receptor expressed in CHO cells. The format is cell-based. The method, boiled down:
(§1)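 CHO cells stably expressing human receptor; membranes from a two-step spin (1000 g, then 100,000 g), resuspended in binding buffer, stored -80 °C. Competition with [3H]NECA at 30 nM (A2A) or 10 nM (A3); nonspecific binding defined with […]. Ki derived from competition experiments.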

The next assay has as its target T2, Adenosine receptor A1 (Homo sapiens, UniProt P30542).
T2 sequence (P30542 whole entry): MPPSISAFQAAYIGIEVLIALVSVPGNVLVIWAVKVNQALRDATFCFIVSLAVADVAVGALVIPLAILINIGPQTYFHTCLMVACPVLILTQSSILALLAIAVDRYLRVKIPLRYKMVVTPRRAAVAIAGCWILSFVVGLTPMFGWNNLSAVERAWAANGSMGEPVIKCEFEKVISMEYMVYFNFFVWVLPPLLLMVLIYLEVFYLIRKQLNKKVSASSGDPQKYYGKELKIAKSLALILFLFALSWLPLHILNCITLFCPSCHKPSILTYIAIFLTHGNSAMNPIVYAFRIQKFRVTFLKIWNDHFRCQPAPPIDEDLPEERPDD
Nature of the assay: Displacement of [3H]CCPA from human adenosine A1 receptor expressed in CHO cells. Format: cell-based. In outline: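 Membranes from CHO cells stably expressing human A1 receptor (1000 g spin to clear nuclei, then 100,000 g pellet, stored -80 °C in binding buffer). Competition binding with 1 nM [3H]CCPA; nonspecific binding defined with 1 mM theophylline. Ki calculated from competition curves.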

The target in the next assay is T3, Adenosine receptor A3 (Homo sapiens, UniProt P0DMS8).
T3 sequence (P0DMS8 whole entry): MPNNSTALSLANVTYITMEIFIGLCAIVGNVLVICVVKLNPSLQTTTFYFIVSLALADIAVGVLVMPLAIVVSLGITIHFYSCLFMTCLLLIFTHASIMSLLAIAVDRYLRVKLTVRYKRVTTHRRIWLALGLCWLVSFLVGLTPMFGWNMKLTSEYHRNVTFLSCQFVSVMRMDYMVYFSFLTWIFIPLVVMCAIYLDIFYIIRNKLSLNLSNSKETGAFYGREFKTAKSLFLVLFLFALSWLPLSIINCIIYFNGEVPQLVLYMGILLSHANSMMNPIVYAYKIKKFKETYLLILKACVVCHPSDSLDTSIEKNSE
The assay is described as follows: Displacement of [3H]NECA from human adenosine A3 receptor expressed in CHO cells. The format is cell-based. The method, boiled down: as §1

Chain of Adenosine receptor A2a (P29274 whole entry): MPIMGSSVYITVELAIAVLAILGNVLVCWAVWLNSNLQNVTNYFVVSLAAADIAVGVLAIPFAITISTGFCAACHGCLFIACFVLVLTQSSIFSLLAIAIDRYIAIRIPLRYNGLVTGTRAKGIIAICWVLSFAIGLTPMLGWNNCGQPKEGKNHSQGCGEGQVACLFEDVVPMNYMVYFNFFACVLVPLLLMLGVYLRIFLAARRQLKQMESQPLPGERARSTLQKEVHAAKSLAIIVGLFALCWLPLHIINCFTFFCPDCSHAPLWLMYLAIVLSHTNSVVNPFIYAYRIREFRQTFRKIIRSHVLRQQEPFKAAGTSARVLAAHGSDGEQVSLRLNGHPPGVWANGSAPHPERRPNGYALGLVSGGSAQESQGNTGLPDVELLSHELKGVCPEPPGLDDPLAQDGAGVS

Regarding `CCC(C)n1c(Br)nc2c(N)ncnc21` (stereo unspecified), the Ki on Adenosine receptor A2b came out at 1.2 µM; on Adenosine receptor A2a it was 0.39 µM; at Adenosine receptor A1, 3.1 µM; on Adenosine receptor A3, 15 µM.
For `CC(C)Cn1cnc2c(N)ncnc21` the same measures were greater than 30 µM, greater than 100 µM, greater than 100 µM and greater than 100 µM.
In the same order, the values of `Nc1ncnc2c1nc(Br)n2CCc1ccccc1` are greater than 30 µM, 4.9 µM, 12 µM and greater than 30 µM.
In the same order, the values of `Nc1ncnc2c1nc(Br)n2C1CCC1` are 4.1 µM, 0.66 µM, 2.2 µM and 6.2 µM.
With `Nc1ncnc2c1nc(Br)n2C1CCCCC1`, the Ki is greater than 30 µM on Adenosine receptor A2b, 15 µM at Adenosine receptor A2a, 4.6 µM at Adenosine receptor A1 and 11 µM at Adenosine receptor A3.
For `CCC(C)n1cnc2ncnc(N)c21` (stereo unspecified) the same measures were greater than 30 µM, greater than 100 µM, greater than 100 µM and greater than 100 µM.
For the compound `Nc1ncnc2ncn(CCO)c12`, the Ki on Adenosine receptor A2b is greater than 30 µM; on Adenosine receptor A2a it was greater than 100 µM; at Adenosine receptor A1, greater than 100 µM; at Adenosine receptor A3 it was greater than 100 µM.
With `CC(C)n1cnc2c(N)ncnc21`, the Ki at Adenosine receptor A2b is 16 µM; on Adenosine receptor A2a, 4.1 µM; at Adenosine receptor A1, 4.3 µM; at Adenosine receptor A3, greater than 100 µM.
On to `Nc1ncnc2c1ncn2CCCO`, for which the Ki on Adenosine receptor A2b is greater than 30 µM; at Adenosine receptor A2a, 3.9 µM; at Adenosine receptor A1, greater than 100 µM; at Adenosine receptor A3 it was greater than 100 µM.
Regarding `CCCCn1cnc2c(N)ncnc21`, the Ki on Adenosine receptor A2b is greater than 30 µM; on Adenosine receptor A2a, 7.8 µM; at Adenosine receptor A1, greater than 100 µM; at Adenosine receptor A3, greater than 100 µM.
For the compound `CC(O)Cn1cnc2ncnc(N)c21` (stereo unspecified), the Ki at Adenosine receptor A2b was greater than 30 µM; at Adenosine receptor A2a, greater than 100 µM; at Adenosine receptor A1, greater than 100 µM; on Adenosine receptor A3, greater than 100 µM.
Turning to `CCn1cnc2ncnc(N)c21`, the Ki was greater than 30 µM on Adenosine receptor A2b, 30 µM on Adenosine receptor A2a, greater than 100 µM on Adenosine receptor A1 and greater than 100 µM at Adenosine receptor A3.
As to `C=CCCn1cnc2c(N)ncnc21`, the Ki at Adenosine receptor A2b was greater than 30 µM; on Adenosine receptor A2a, 8.5 µM; at Adenosine receptor A1, greater than 100 µM; on Adenosine receptor A3 it was greater than 100 µM.
As to `Nc1ncnc2c1ncn2C1CCCCC1`, the Ki was greater than 30 µM at Adenosine receptor A2b, greater than 100 µM at Adenosine receptor A2a, greater than 100 µM at Adenosine receptor A1 and greater than 100 µM at Adenosine receptor A3.
Regarding `Cn1c(Br)nc2c(N)ncnc21`, the Ki at Adenosine receptor A2b is 0.72 µM; on Adenosine receptor A2a, 0.12 µM; at Adenosine receptor A1, 0.57 µM; at Adenosine receptor A3, greater than 100 µM.
As for `CCn1cnc2c(N)ncnc21`, the Ki on Adenosine receptor A2b is greater than 30 µM; on Adenosine receptor A2a, 2.2 µM; at Adenosine receptor A1, 7.4 µM; on Adenosine receptor A3, greater than 100 µM.
In the same order, the values of `CCCn1cnc2c(N)ncnc21` are 1.7 µM, 9.6 µM, 9.4 µM and no less than 100 µM.
Regarding `Nc1ncnc2c1ncn2C1CC1`, the Ki was greater than 30 µM at Adenosine receptor A2b, 2.3 µM on Adenosine receptor A2a, greater than 100 µM on Adenosine receptor A1 and greater than 100 µM at Adenosine receptor A3.
`CC(C)n1c(Br)nc2c(N)ncnc21`: the Ki on Adenosine receptor A2b is 1.1 µM; at Adenosine receptor A2a, 0.074 µM; at Adenosine receptor A1 it was 0.83 µM; at Adenosine receptor A3, 15 µM.
Consider `Nc1ncnc2c1ncn2CCO`, for which the Ki at Adenosine receptor A2b is greater than 30 µM; at Adenosine receptor A2a, 11 µM; on Adenosine receptor A1, 29 µM; on Adenosine receptor A3 it was greater than 100 µM.
`Nc1ncnc2c1nc(Br)n2CCCO`: the Ki turned out to be 5.1 µM on Adenosine receptor A2b, 0.085 µM at Adenosine receptor A2a, 1 µM on Adenosine receptor A1 and 3.2 µM at Adenosine receptor A3.
`C=CCCn1c(Br)nc2c(N)ncnc21`: the Ki was greater than 30 µM on Adenosine receptor A2b, 1.6 µM on Adenosine receptor A2a, 4.9 µM on Adenosine receptor A1 and greater than 100 µM at Adenosine receptor A3.
Regarding `Cn1cnc2c(N)ncnc21`, the Ki at Adenosine receptor A2b is greater than 30 µM; on Adenosine receptor A1, 12 µM; at Adenosine receptor A3, greater than 100 µM.
